# Data as given in PubChem BioAssay.
# The source made the active and inactive calls.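 How the source made its calls, unless noted: active means inhibition above 20% together with a positive visual image hit; inconclusive means visual image hit but inhibition not above 20%; inactive means no visual image hit.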
# Experiments:
# [1] = inhibitors of TNFa-induced NFkB p65 translocation, primary screen, imaging, HUVEC, MLSMR starter and 10KST1 sets (AID 438); details: HUVEC TNFa-induced p65 nuclear translocation; cell count: measured here: nuclei count (cytotoxicity indicator), at 2.08 µM; inhibition: at 2 µM, stronger effect = higher value, 0% TNFa-plus-vehicle, 100% no-TNFa wells;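 further: compound added about 3h40 before a 20 min TNFalpha stimulation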;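 on inhibition: signal is the nuclear over cytoplasmic p65 intensity ratio per well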
# [2] = reduction of polyQ htt aggregates in cells – imaging, exon1htt(103Q)mCFP cells, high-content imaging, primary screen (AID 483;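 active means visual image review flags a hit and inhibition of aggregation exceeds 20%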;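 further: compound exposure lasted 3 days before fixation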;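 on nuclei count: percent of the per-plate median nuclei count of sample wells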); details: exon1htt(103Q)mCFP cell line, aggregate imaging, at 2 µM; inhibition of aggregation: stronger effect = higher value; nuclei count: measured here: cell count, toxicity
# [3] = endothelial E-selectin expression blockers – imaging, HUVEC, immunofluorescence, MLSMR starter and 10KST1 sets, primary screen (AID 487;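 active means visually confirmed hit in the image check and inhibition above 20%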;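 on inhibition: signal is fraction of cell area covered by stained E-selectin grains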;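 on nuclei count: 100% = median nuclei count of all wells on the same plate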); details: HUVEC TNFalpha-induced E-selectin immunofluorescence imaging, at 2 µM; inhibition: stronger effect = higher value; nuclei count: measured here: cell number, toxicity
# [4] = target: Voltage-gated potassium channel subunit beta-2 (Rattus norvegicus) (UniProt P62483); experiment: inhibitors of rat Kvbeta2 reductase activity – biochemical, NADPH fluorescence, primary screen (AID 622;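 active means fluorescence slope higher than the sample average by over 3 SD, cut at about -0.22 in these data, passing the limit was not always enough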;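 further: slope of raw intensity against log time taken from 70 to 1610 s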); details: recombinant KvBeta, 4-cyanobenzaldehyde reduction, at 10 µM, stronger effect = higher value
# Chain of Voltage-gated potassium channel subunit beta-2 (Rattus norvegicus) (P62483 whole entry, looked up): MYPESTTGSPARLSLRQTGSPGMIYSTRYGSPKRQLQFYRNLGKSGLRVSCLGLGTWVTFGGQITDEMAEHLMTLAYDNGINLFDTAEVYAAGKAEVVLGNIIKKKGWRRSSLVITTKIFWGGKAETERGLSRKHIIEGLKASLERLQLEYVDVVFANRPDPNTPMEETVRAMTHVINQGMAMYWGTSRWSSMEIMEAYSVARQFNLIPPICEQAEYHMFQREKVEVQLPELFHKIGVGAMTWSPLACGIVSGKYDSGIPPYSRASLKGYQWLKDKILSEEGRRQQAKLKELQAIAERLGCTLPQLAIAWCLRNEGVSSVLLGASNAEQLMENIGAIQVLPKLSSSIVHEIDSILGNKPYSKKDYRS
# [5] = target: Voltage-gated potassium channel subunit beta-2 (Rattus norvegicus) (UniProt P62483); experiment: enhancers of rat Kvbeta2 NADPH turnover – biochemical, NADPH fluorescence, primary screen (AID 623;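 active means NADPH fluorescence slope more negative than the mean of all samples by about 3 SD, 99.7% confidence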;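 further: fluorescence intensity change per second fitted from 20 to 320 s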); details: Recombinant KvBeta, NADPH fluorescence decrease slope, 10 min; at 10 µM; stronger effect = lower value
# [6] = target: Muscarinic acetylcholine receptor M4 (Homo sapiens) (UniProt P08173); experiment: M4-linked GIRK flux change, two-sided – cell-based, HEK293 M4/GIRK, thallium flux, BTC-AM, M4 allosteric agonist project, primary screen (AID 625;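 active means fluorescence slope after compound addition differing from the mean of all tested samples at 99.7% confidence, mostly higher but some lower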;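 further: thallium influx through GIRK channels coupled to M4 in HEK293 cells with BTC-AM dye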); details: at 10 µM, actives lie on both sides
# Chain of Muscarinic acetylcholine receptor M4 (Homo sapiens) (P08173 whole entry, looked up): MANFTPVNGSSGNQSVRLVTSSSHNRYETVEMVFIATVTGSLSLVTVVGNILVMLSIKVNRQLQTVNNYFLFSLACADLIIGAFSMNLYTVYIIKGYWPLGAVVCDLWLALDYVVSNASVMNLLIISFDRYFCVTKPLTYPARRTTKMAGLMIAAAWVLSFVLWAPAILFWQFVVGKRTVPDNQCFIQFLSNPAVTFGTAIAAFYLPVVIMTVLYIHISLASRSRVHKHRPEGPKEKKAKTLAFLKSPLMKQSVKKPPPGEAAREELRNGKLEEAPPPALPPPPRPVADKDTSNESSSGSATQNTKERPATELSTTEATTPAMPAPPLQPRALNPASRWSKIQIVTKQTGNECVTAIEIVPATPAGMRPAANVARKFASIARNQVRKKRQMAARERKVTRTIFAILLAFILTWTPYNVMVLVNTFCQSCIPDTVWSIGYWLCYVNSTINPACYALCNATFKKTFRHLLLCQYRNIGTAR
# Outline: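 Assay system: HEK293 cells with M4 receptor and GIRK channels / Controls: carbachol and DMSO controls / Schedule: 1 h dye loading, 2 min kinetic read / Technique: kinetic fluorescence with BTC-AM dye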
# [7] = blockers of RIG-like receptor reporter activation – cell-based, Sendai virus stimulus, luciferase, 10K MLSCN set, TLR/RLR signaling modifier project, primary screen (AID 602276;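 active means inhibition at or above 50% at 10 µM; inactive means inhibition below 50%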;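 further: firefly luciferase from ISG56 promoter only with Renilla not read in this screen; 0% = Sendai virus plus DMSO and 100% = medium plus DMSO without virus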); details: HEK293 RL24 IRF3 luciferase reporter, at 10 µM, stronger effect = higher value
# [8] = TLR3 IRF3 reporter activation blockers – cell-based, poly I:C stimulus, luciferase, 10K MLSCN set, primary screen (AID 602277;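 active means inhibition of the reporter signal at or above 50%; inactive means inhibition below 50%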); details: HEK293-TLR3 RL24 IRF3 luciferase reporter, at 10 µM, stronger effect = higher value
SMILES,cell count [1],inhibition [1],inhibition of aggregation [2],nuclei count [2],inhibition [3],nuclei count [3],fluorescence slope [4],NADPH fluorescence slope [5],fluorescence slope [6],inhibition [7],inhibition [8]
O=C(NCc1ccco1)C1Cc2ccccc2CN1S(=O)(=O)c1ccccc1F (stereo not drawn),654,7.7% (inactive),26.2% (inactive),95.5%,-30% (inactive),98.1%,-0.591 (inactive),-1.7e-05 (inactive),0.0061 (inactive),6.51% (inactive),-0.697% (inactive)
O=S(=O)(NCC1CCCO1)c1ccc(S(=O)(=O)N2CCc3ccccc3C2)cc1 (stereo not drawn),685,-4.3% (inactive),-21.6% (inactive),97.8%,-132% (inactive),140%,-0.525 (inactive),-3.8e-05 (inactive),0.00466 (inactive),19.5% (inactive),19.5% (inactive)
CCSc1nnc(NC(=O)c2cc(C)oc2C)s1,352,-1.4% (inactive),5.7% (inactive),98.6%,5.1% (inactive),56.1%,-0.451 (inactive),-4.1e-07 (inactive),0.00476 (inactive),-35.9% (inactive),-83.6% (inactive)
Cn1cccc1-c1nc2ccc(NC(=O)c3ccco3)cc2[nH]1,293,-0.9% (inactive),-0.8% (inactive),86.3%,-8.2% (inactive),110%,-0.429 (inactive),1e-06 (inactive),0.00457 (inactive),-37.6% (inactive),-102% (inactive)
CCCCOc1ccc(-c2nnn(CC(=O)NCc3ccco3)n2)cc1,457,3.9% (inactive),-61.8% (inactive),18.8%,-62% (inactive),104%,-0.523 (inactive),-0.000212 (inactive),0.00448 (inactive),30.6% (inactive),-15.6% (inactive)
CC(C)n1c(=NC(=O)c2ccco2)c(C#N)cc2c(=O)n3ccccc3cc21,378,1.7% (inactive),-20.7% (inactive),104%,-45.7% (inactive),112%,-0.576 (inactive),3.1e-06 (inactive),0.00331 (inactive),-23.8% (inactive),-8.73% (inactive)
CS(=O)(=O)Nc1ccc(C(=O)NCc2ccco2)cc1,499,-0.3% (inactive),16.6% (inactive),60%,11.9% (inactive),105%,-0.571 (inactive),1.2e-06 (inactive),0.00586 (inactive),5.42% (inactive),16.9% (inactive)
CCCn1c(N2CCN(CC(=O)NCc3cccs3)CC2)nc2ccccc21,451,-6.7% (inactive),5.2% (inactive),110%,-81.5% (inactive),228%,-0.437 (inactive),-3.1e-05 (inactive),0.00415 (inactive),21.5% (inactive),28.5% (inactive)
Cn1nnnc1SCC(=O)Nc1ccccc1C(=O)NCc1ccccc1,368,7.2% (inactive),0.2% (inactive),98.6%,-74.8% (inactive),124%,-0.275 (inactive),-2.2e-05 (inactive),0.00734 (inactive),-6.6% (inactive),-17.1% (inactive)
Cc1ccc(NC(=O)CSc2nnc(CSc3nc(C)cc(C)n3)n2Cc2ccco2)c(C)c1,655,1.6% (inactive),1.3% (inactive),79.3%,-23.6% (inactive),108%,-0.454 (inactive),5.9e-05 (inactive),0.0102 (inactive),-22% (inactive),-4.45% (inactive)
CCN(CC)c1ccc(CNc2ccc(Br)cn2)cc1,388,-2.4% (inactive),-13.8% (inactive),101%,-74.6% (inactive),122%,-0.546 (inactive),-0.000144 (inactive),0.00212 (inactive),-41.1% (inactive),-92.7% (inactive)
CCCCc1cc(=O)oc2cc(C)cc(OC(C)C(=O)O)c12 (stereo not drawn),452,-2.1% (inactive),-5.4% (inactive),110%,-39.6% (inactive),134%,-0.0718 (inactive),-1e-05 (inactive),0.00603 (inactive),5.95% (inactive),21.5% (inactive)
CCC(C)C(NC(=O)C1CCC(C)CC1)C(=O)NCc1cccnc1 (stereo not drawn),320,-13.1% (inactive),1.5% (inactive),103%,22.9% (inactive),102%,-0.325 (inactive),-5.6e-05 (inactive),0.00576 (inactive),12.4% (inactive),4.61% (inactive)
COc1ccc(Cn2c(=O)[nH]c3cc(C(=O)NCCCN4CCCC4)ccc3c2=O)cc1,474,-5.2% (inactive),30.8% (inactive),88.2%,30.4% (inactive),139%,-0.26 (inactive),-1.4e-05 (inactive),0.00648 (inactive),11% (inactive),-6.33% (inactive)
CCNCCNC(=O)c1c(O)c2ccccc2n(CC)c1=O,289,-1.4% (inactive),-5.8% (inactive),60.8%,29.6% (inactive),99.7%,-0.539 (inactive),-4.3e-05 (inactive),0.0077 (inactive),10% (inactive),13.5% (inactive)
CN(C)C(=O)CN(c1ccc(F)c(Cl)c1)S(C)(=O)=O,352,-2.1% (inactive),-0.4% (inactive),104%,5.1% (inactive),109%,-0.56 (inactive),-8.3e-05 (inactive),0.00357 (inactive),1.05% (inactive),9.43% (inactive)
COc1ccc(C(F)(F)F)cc1NC(=O)c1nc2nc(C)cc(C(F)F)n2n1,800,16.4% (inactive),14.9% (inactive),94.5%,-22.3% (inactive),103%,-0.498 (inactive),-2e-05 (inactive),0.00547 (inactive),5.86% (inactive),10.9% (inactive)
CCOc1cccc(C(=O)Nc2cccc(-c3nc4ncccc4o3)c2C)c1,333,3.3% (inactive),10.5% (inactive),103%,-46.8% (inactive),108%,-0.545 (inactive),-3e-05 (inactive),0.00572 (inactive),11.9% (inactive),-11.2% (inactive)
CCCCCCNS(=O)(=O)c1ccc(Cl)s1,579,9.2% (inactive),-1.2% (inactive),102%,-52.4% (inactive),89.1%,-0.492 (inactive),0.000132 (inactive),0.00433 (inactive),19.6% (inactive),22.4% (inactive)
Cc1ccc(Cn2nnc3c(=O)[nH]c(C4CCN(C(=O)c5cccs5)CC4)nc32)cc1,430,5.1% (inactive),-16.4% (inactive),106%,-71.2% (inactive),109%,-0.546 (inactive),1.3e-05 (inactive),0.00572 (inactive),5.84% (inactive),10.8% (inactive)
c1cncc(-c2nnc(-c3ccco3)o2)c1,383,-1.1% (inactive),-27% (inactive),116%,3.9% (inactive),95.6%,-0.532 (inactive),-1.2e-05 (inactive),0.00567 (inactive),-1.51% (inactive),-11.7% (inactive)
CC(=O)Nc1c(Cl)n(C(C)=O)c2ccccc12,432,-1% (inactive),-9.1% (inactive),100%,-3.8% (inactive),103%,-0.304 (inactive),-2.6e-05 (inactive),0.00935 (inactive),27.6% (inactive),21% (inactive)
N#CC1=C(N)Oc2n[nH]c(-c3ccncc3)c2C1c1ccsc1 (stereo not drawn),387,-1.5% (inactive),-10.3% (inactive),109%,35.9% (inactive),98.6%,-0.546 (inactive),1.9e-05 (inactive),0.00579 (inactive),-2.51% (inactive),-6.52% (inactive)
CCc1c(C)nc(N)n2c(SCC(=O)N3CCCc4ccccc43)nnc12,503,14.6% (inactive),-13.3% (inactive),123%,-251% (inactive),147%,-0.454 (inactive),-6.5e-05 (inactive),0.00455 (inactive),20.9% (inactive),31.4% (inactive)
Cc1ccc(S(=O)(=O)N2CCCC2)cc1S(=O)(=O)N1CCCC1,698,-9% (inactive),-7.5% (inactive),111%,10.3% (inactive),116%,-0.609 (inactive),-1.2e-05 (inactive),0.00607 (inactive),13.4% (inactive),12.9% (inactive)
COc1cccc(C2=NOC(C(=O)Nc3ccc(C(C)=O)cc3)C2)c1 (stereo not drawn),808,-16.3% (inactive),-6.4% (inactive),107%,-49.8% (inactive),80%,-0.583 (inactive),2.1e-05 (inactive),0.00535 (inactive),-34.2% (inactive),-61.5% (inactive)
Cc1ccc(CSc2nc3c(c(=O)[nH]2)C(c2ccncc2)C2=C(CCCC2=O)N3)cc1 (stereo not drawn),518,-16.7% (inactive),3.6% (inactive),79.3%,-14.5% (inactive),87.2%,-0.457 (inactive),-3.5e-05 (inactive),0.00543 (inactive),21.7% (inactive),15.5% (inactive)
Cc1ccc(C(=O)NC2CC3CCCC(C2)N3C(=O)NC2CCCCC2)cc1 (stereo not drawn),391,-5% (inactive),0.8% (inactive),98.7%,-32.5% (inactive),80.8%,-0.559 (inactive),5.4e-08 (inactive),0.00417 (inactive),-0.377% (inactive),9.12% (inactive)
